Measurements taken from ChEMBL document CHEMBL2040734, “Benzothiazoles: search for anticancer agents” (2012).

Tests used:
Type in all cases: functional
MDA-MB-468 = experiment: Cytotoxicity against human MDA-MB-468 cells assessed as cell growth at 0.01 uM after 48 hrs by sulforhodamine B assay; conditions: MDA-MB-468, 48 h, read-out: Activity
SK-MEL-5 [1] = experiment: Cytotoxicity against human SK-MEL-5 cells assessed as cell growth at 1 uM after 48 hrs by sulforhodamine B assay; conditions: SK-MEL-5, 48 h, read-out: Activity
OVCAR-5 = experiment: Cytotoxicity against human OVCAR5 cells assessed as cell growth at 10 '-5 M after 48 hrs by sulforhodamine B assay; conditions: OVCAR-5, 48 h, read-out: Activity
NCI-H522 = experiment: Cytotoxicity against human NCI-H522 cells assessed as cell growth at 100 uM after 48 hrs by sulforhodamine B assay; conditions: NCI-H522, 48 h, read-out: Activity
HL-60(TB) = experiment: Cytotoxicity against human HL-60(TB) cells assessed as cell growth at 0.01 uM after 48 hrs by sulforhodamine B assay; conditions: HL-60, 48 h, read-out: Activity
In short: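 NCI five-dose screen on the HL-60(TB) leukaemia line, grown in RPMI 1640 with 5% FBS and 2 mM L-glutamine and plated for 24 h before dosing. DMSO stocks were diluted in medium. Cells were exposed 48 h at 37 °C, then settled cells were fixed in 16% TCA (final) and stained with SRB, absorbance 515 nm. Percent growth = (Ti−Tz)/(C−Tz)×100, or (Ti−Tz)/Tz×100 when Ti<Tz.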

SR [2] = experiment: Cytotoxicity against human SR cells assessed as cell growth at 0.01 uM after 48 hrs by sulforhodamine B assay; conditions: read-out: Activity
PC-3 [3] = experiment: Cytotoxicity against human PC3 cells assessed as cell growth at 0.01 uM after 48 hrs by sulforhodamine B assay; conditions: PC-3, 48 h, read-out: Activity
SW-620 [4] = experiment: Cytotoxicity against human SW620 cells assessed as cell growth at 10 '-5 M after 48 hrs by sulforhodamine B assay; conditions: SW-620, 48 h, read-out: Activity
HCC 2998 = experiment: Cytotoxicity against human HCC2998 cells assessed as cell growth at 0.1 uM after 48 hrs by sulforhodamine B assay; conditions: HCC 2998, 48 h, read-out: Activity
In short: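 Five-dose NCI panel run at 0.01, 0.1, 1, 10 and 100 µM. Cells were in RPMI 1640 with 5% FBS and 2 mM L-glutamine, seeded at 5000–40,000 cells/well and pre-incubated 24 h. Drug was diluted from a DMSO stock into medium with 50 µg/ml gentamicin. Exposure was 48 h at 37 °C, 5% CO2. Cells were fixed with cold TCA and stained with 0.4% SRB, read at 515 nm. Percent growth came from time-zero, control and test absorbances.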

SF-268 = experiment: Cytotoxicity against human SF268 cells assessed as cell growth at 1 uM after 48 hrs by sulforhodamine B assay; conditions: SF-268, 48 h, read-out: Activity
RPMI-8226 = experiment: Growth inhibition of human RPMI8226 cells after 48 hrs by sulforhodamine B assay; conditions: RPMI-8226, 48 h; for CC50: read-out: LC50 (the source's name)
In short: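 Leukemia suspension lines were grown in RPMI 1640 with 5% FBS and 2 mM L-glutamine and plated at 5000–40,000 cells/well with 24 h preincubation. They were treated at 0.01, 0.1, 1, 10 and 100 µM (DMSO stock) for 48 h at 37 °C. Settled cells were fixed with 80% TCA (16% final) and stained with 0.4% SRB in 1% acetic acid, then read at 515 nm. GI50 was calculated against time-zero and control wells.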

CCRF-CEM = experiment: Cytotoxicity against human CCRF-CEM cells assessed as cell growth at 100 uM after 48 hrs by sulforhodamine B assay; conditions: read-out: Activity
In short: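 CCRF-CEM suspension leukemia cells in RPMI 1640 with 5% FBS and 2 mM L-glutamine, plated 24 h before dosing. Five concentrations (0.01–100 µM) were applied from a DMSO stock for 48 h at 37 °C. Settled cells were fixed with 80% TCA (final 16%) and stained with SRB, with read-out at 515 nm. Percent growth was derived from time-zero and control absorbances.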

MDA-MB-435 = experiment: Cytotoxicity against human MDA-MB-435 cells assessed as cell growth at 0.1 uM after 48 hrs by sulforhodamine B assay; conditions: MDA-MB-435, 48 h, read-out: Activity
SK-MEL-5 [5] = experiment: Cytotoxicity against human SK-MEL-5 cells assessed as cell growth at 10 '-5 M after 48 hrs by sulforhodamine B assay; conditions: SK-MEL-5, 48 h, read-out: Activity
SW-620 [6] = experiment: Cytotoxicity against human SW620 cells assessed as cell growth at 0.1 uM after 48 hrs by sulforhodamine B assay; conditions: SW-620, 48 h, read-out: Activity
ACHN = experiment: Cytotoxicity against human ACHN cells assessed as cell growth at 1 uM after 48 hrs by sulforhodamine B assay; conditions: read-out: Activity
In short: (§1)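 NCI-60 five-dose screen. Cells were grown in RPMI 1640 with 5% FBS and 2 mM L-glutamine and preincubated 24 h. Compound (DMSO stock) was tested at 0.01, 0.1, 1, 10 and 100 µM for 48 h at 37 °C. Cells were fixed in situ with cold TCA (final 10%) and stained with 0.4% SRB. A515 was read, and percent growth was calculated against time-zero and control plates.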

BT-549 = experiment: Cytotoxicity against human BT549 cells assessed as cell growth at 10 uM after 48 hrs by sulforhodamine B assay; conditions: BT-549, 48 h, read-out: Activity; in short: as §1
Malme-3M = experiment: Cytotoxicity against human MALME-3M cells assessed as cell growth at 100 uM after 48 hrs by sulforhodamine B assay; conditions: read-out: Activity
T47D = experiment: Cytotoxicity against human T47D cells assessed as cell growth at 10 '-5 M after 48 hrs by sulforhodamine B assay; conditions: read-out: Activity
LOX IMVI = experiment: Cytotoxicity against human LOXIMVI cells assessed as cell growth at 0.01 uM after 48 hrs by sulforhodamine B assay; conditions: read-out: Activity
SNB-19 = experiment: Growth inhibition of human SNB19 cells after 48 hrs by sulforhodamine B assay; conditions: SNB-19, 48 h
In short: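 Adherent NCI-60 lines were grown in RPMI 1640 with 5% FBS and 2 mM L-glutamine, plated at 5000–40,000 cells/well and preincubated 24 h. They were then exposed to five concentrations (0.01–100 µM, from a DMSO stock) for 48 h at 37 °C, 5% CO2. Cells were fixed with cold TCA (10% final, 60 min, 4 °C) and stained with 0.4% SRB. Dye was solubilized in 10 mM Tris base and A515 read. GI50 was derived from time-zero, control and treated absorbances.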

SR [7] = experiment: Cytotoxicity against human SR cells assessed as cell growth at 0.1 uM after 48 hrs by sulforhodamine B assay; conditions: read-out: Activity
PC-3 [8] = experiment: Cytotoxicity against human PC3 cells assessed as cell growth at 1 uM after 48 hrs by sulforhodamine B assay; conditions: PC-3, 48 h, read-out: Activity
U-251 = experiment: Cytotoxicity against human U251 cells assessed as cell growth at 10 uM after 48 hrs by sulforhodamine B assay; conditions: U-251, 48 h, read-out: Activity

Cc1ccc2nc(Nc3c(C)cccc3C)sc2c1
growth at 0.01 µM (MDA-MB-468): 88%
growth at 1 µM (SK-MEL-5 [1]): 66%
growth at 10 µM (OVCAR-5): 65.6%
growth at 100 µM (NCI-H522): 34%
growth at 0.01 µM (HL-60(TB)): 107%
growth at 0.01 µM (SR [2]): 98%
growth at 0.01 µM (PC-3 [3]): 102%
growth at 10 µM (SW-620 [4]): 21.6%
growth at 0.1 µM (HCC 2998): 90%
growth at 1 µM (SF-268): 79%
GI50 (RPMI-8226): > 100 µM
TGI (RPMI-8226): > 100 µM
CC50 (RPMI-8226): > 100 µM
growth at 100 µM (CCRF-CEM): 83%
growth at 0.1 µM (MDA-MB-435): 86%
growth at 10 µM (SK-MEL-5 [5]): 26.8%
growth at 0.1 µM (SW-620 [6]): 94%
growth at 1 µM (ACHN): 84%
growth at 10 µM (BT-549): 46%
growth at 100 µM (Malme-3M): 53%
growth at 10 µM (T47D): 45.8%
growth at 0.01 µM (LOX IMVI): 94%
GI50 (SNB-19): 5.83 µM
LC50 (concentration causing 50% net cell kill) (SNB-19): > 100 µM
TGI (SNB-19): > 100 µM
growth at 0.1 µM (SR [7]): 99%
growth at 1 µM (PC-3 [8]): 68%
growth at 10 µM (U-251): 63%

Clc1cccc(Cl)c1Nc1nc2cccc(Cl)c2s1
growth at 0.01 µM (MDA-MB-468): 89%
growth at 1 µM (SK-MEL-5 [1]): 50%
growth at 10 µM (OVCAR-5): 1.07%
growth at 100 µM (NCI-H522): -49%
growth at 0.01 µM (HL-60(TB)): 104%
growth at 0.01 µM (SR [2]): 100%
growth at 0.01 µM (PC-3 [3]): 96%
growth at 10 µM (SW-620 [4]): -84.9%
growth at 0.1 µM (HCC 2998): 87%
growth at 1 µM (SF-268): 62%
GI50 (RPMI-8226): 0.829 µM
TGI (RPMI-8226): 5.05 µM
CC50 (RPMI-8226): > 100 µM
growth at 100 µM (CCRF-CEM): -12%
growth at 0.1 µM (MDA-MB-435): 87%
growth at 10 µM (SK-MEL-5 [5]): -71.3%
growth at 0.1 µM (SW-620 [6]): 91%
growth at 1 µM (ACHN): 60%
growth at 10 µM (BT-549): -86%
growth at 100 µM (Malme-3M): -84%
growth at 10 µM (T47D): -4.9%
growth at 0.01 µM (LOX IMVI): 94%
GI50 (SNB-19): 1.34 µM
LC50 (concentration causing 50% net cell kill) (SNB-19): 6.74 µM
TGI (SNB-19): 3 µM
growth at 0.1 µM (SR [7]): 101%
growth at 1 µM (PC-3 [8]): 38%
growth at 10 µM (U-251): -84%
